The values that follow come from article PMC3668529 (FEBS Open Bio, 2013).

A short description of data set [1]: ITC demicellization of β-OG with and without co-dissolved inhibitor. Type of data set: physicochemical. As to conditions: for CMC / TΔSmic0 / ΔGmic0 / ΔHmic0: absence of rCPT-2. Put shortly: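 Syringe held 300 mM β-OG with 1% or 7.5% (v/v) DMSO, with or without 0.75 mM inhibitor, in 25 mM Tris/HCl pH 8, 150 mM NaCl, 2 mM TCEP, degassed 10 min. Injected stepwise into buffer. Initial constant heats gave ΔHdemic0 (ΔHmic0 of opposite sign). Curves simulated with a cooperative association model. CMC taken as midpoint, ΔGmic0 = RT lnCMC, ΔCp0 from linear fits of ΔHmic0 versus temperature.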

Data set [2] has as its target T1, rCPT-2 (Rattus norvegicus, UniProt P18886).
T1 sequence (P18886 26-658): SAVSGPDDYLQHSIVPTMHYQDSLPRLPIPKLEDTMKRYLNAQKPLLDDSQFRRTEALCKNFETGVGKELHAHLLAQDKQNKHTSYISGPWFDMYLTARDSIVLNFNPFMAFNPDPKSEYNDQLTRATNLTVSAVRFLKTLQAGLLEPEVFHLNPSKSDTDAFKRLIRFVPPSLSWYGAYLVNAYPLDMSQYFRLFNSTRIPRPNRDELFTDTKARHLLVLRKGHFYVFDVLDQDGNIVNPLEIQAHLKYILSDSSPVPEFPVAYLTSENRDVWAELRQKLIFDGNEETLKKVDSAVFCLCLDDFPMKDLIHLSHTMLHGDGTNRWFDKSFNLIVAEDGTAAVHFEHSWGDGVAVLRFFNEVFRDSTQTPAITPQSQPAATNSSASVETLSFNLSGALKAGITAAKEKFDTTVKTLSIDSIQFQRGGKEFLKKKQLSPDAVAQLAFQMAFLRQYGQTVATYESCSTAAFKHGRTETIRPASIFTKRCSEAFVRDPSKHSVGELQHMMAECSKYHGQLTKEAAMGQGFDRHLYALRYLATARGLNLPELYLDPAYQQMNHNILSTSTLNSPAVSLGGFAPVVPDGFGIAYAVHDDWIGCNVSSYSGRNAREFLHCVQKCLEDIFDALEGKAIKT
As to conditions: octanoyl-CoA as substrate, competitive; cited from earlier work.

Data set [3] addresses T1, rCPT-2. The data set is described as follows: rCPT-2 activity assay, spectrophotometric with DTNB. The format is biochemical. As to conditions: diluted lysate, 30 °C, reverse reaction, no additional β-OG. In outline:
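The reverse reaction was run at 30 °C with crude Pichia pastoris lysate (30 nM enzyme) in 25 mM Tris–HCl pH 7.4, 120 mM KCl and 1 mM EDTA, without added β-OG. Substrates were 500 μM carnitine and 80 μM palmitoyl-CoA. Released CoA-SH was detected with DTNB by absorbance at 410 nm (ε 13,600 M−1 cm−1). Inhibitors were titrated from 10 mM DMSO stocks.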

Data set [4] has as its target T1, rCPT-2. The experiment in a line: Isothermal titration calorimetry. The format is binding. Put shortly:
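Inhibitor (100–300 μM, from 10 mM DMSO stock, in identical buffer) was injected in 10 μL steps. ΔH0, K and n came from a 1:1 fit, with ΔG0 and ΔS0 calculated. ΔCp0 came from runs at several temperatures. Proton transfer was tested with HEPES, Bicine or Tris buffers at pH 8 and 10 °C, fitting ΔHobs against buffer ionization enthalpy by linear regression.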

In data set [5] the target is T1, rCPT-2. The experiment in a line: Differential scanning calorimetry. The format is binding. Put shortly: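 Thermal unfolding was run by DSC at a scan rate of 30 °C/h. The reference cell held buffer, with a buffer–buffer blank as baseline. Transition midpoints were read from the curves.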
For data set [6], the target named is T1, rCPT-2. The experiment in a line: Binding site by X-ray crystallography and manual docking. The settings on record: crystal structures and docking models. In outline: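 Crystals were cryo-protected or oil-exchanged, flash frozen, and data collected at 100 K. Ligands were placed by manual modelling into the structure, then energy-minimised with protein atoms constrained.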

The conditions of data set [7]: cited from earlier work.

Like-named read-outs stand apart in the source and are kept apart here.

For `CCCCCCCCO[C@@H]1O[C@H](CO)[C@@H](O)[C@H](O)[C@H]1O` [β-OG, β-octyl glucoside], the figures for the CMC in data set [1] (14 °C), in data set [1] (30 °C) and in data set [1] (37 °C) were 32.8 mM, 27.8 mM and 28.6 mM, respectively. Besides, the values for the TΔSmic0 in data set [1] (14 °C), in data set [1] (30 °C) and in data set [1] (37 °C) were 13.7 kJ/mol, 11.5 kJ/mol and 9.79 kJ/mol, respectively. Moreover, the figures for the ΔGmic0 in data set [1] (14 °C), in data set [1] (30 °C) and in data set [1] (37 °C) were -8.12 kJ/mol, -9 kJ/mol and -9.12 kJ/mol, respectively. Besides, the ΔHmic0 in data set [1] (14 °C) was 5.56 kJ/mol; in data set [1] (30 °C) it was 2.51 kJ/mol; in data set [1] (37 °C) it was 0.669 kJ/mol; in data set [1] (45 °C) it was -2.26 kJ/mol. The “molar heat capacity change of micelle formation ΔCp0” value in data set [1] (slopes of ΔHmic0 versus temperature, with and without inhibitors) was −60 to −90 cal/mol K. For the same compound, the Ki on rCPT-2 [2] is 15000 µM.
At rCPT-2 [3], `CCCCCCCCCCCCCCNC(=O)N[C@H](CC(=O)[O-])C[N+](C)(C)C` [Inhibitor 4, reference compound] displayed an IC50 of 0.38 µM. The compound further yielded a Kd at rCPT-2 [4] (ITC, 10 °C, 25 mM Tris/HCl pH 8, 1% β-OG, 1% DMSO) of 10.5 ± 3.3 µM. Also, on rCPT-2 [4] (ITC, 10 °C, Tris/HCl pH 8), the “TΔS^0” value was -13.8 ± 2.1 kJ/mol, the “ΔG^0” value was -27.2 ± 1.3 kJ/mol and the “ΔH^0” value was -41 ± 2.9 kJ/mol. In addition, on rCPT-2 [4] (ITC, 37 °C, Tris/HCl pH 8), the Kd turned out to be 20 µM, the “TΔS^0” value is -15.5 kJ/mol, the “ΔG^0” value is -24.7 kJ/mol and the “ΔH^0” value is -39.7 kJ/mol. Moreover, at rCPT-2 [4] (Tris/HCl pH 8), the “sign of the reaction enthalpy” value was “exothermic”. Also, the “molar heat capacity change ΔCp0 of binding” value on rCPT-2 [4] (Tris/HCl pH 8, temperature dependence of ΔH^0) came to 11 cal/mol K. The Kd at rCPT-2 [4] (read-out: dissociation constants determined by ITC) stood at 20 µM. In data set [1] (7.5% (v/v) DMSO, compared to β-OG alone), the “effect on the CMC of β-OG” value is listed as “slightly increase”. Moreover, in data set [1] (14 °C), the CMC amounted to 35.1 mM, the TΔSmic0 is 13.6 kJ/mol and the ΔGmic0 was -7.95 kJ/mol. In data set [1] (25 °C), the CMC worked out at 31.3 mM, the TΔSmic0 was determined as 12.2 kJ/mol, the ΔGmic0 is -8.54 kJ/mol and the ΔHmic0 was 3.68 kJ/mol. Also, in data set [1] (30 °C), the CMC came to 31.0 mM, the TΔSmic0 is 11.1 kJ/mol, the ΔGmic0 is -8.7 kJ/mol and the ΔHmic0 worked out at 2.38 kJ/mol. In data set [1] (45 °C), this compound returned a CMC of 31.0 mM, a TΔSmic0 of 7.28 kJ/mol, a ΔGmic0 of -9.16 kJ/mol and a ΔHmic0 of -1.88 kJ/mol. Moreover, on rCPT-2 [5] (14 μM rCPT-2, 100 μM inhibitor), the “midpoint of the thermal unfolding transition of rCPT-2” value was 49.8 °C. In addition, the “total unfolding enthalpy of rCPT-2” value on rCPT-2 [5] (interval 30–55 °C, protein in excess of inhibitor) stood at 5314 kJ/mol. Moreover, the “stability increase of rCPT-2” value on rCPT-2 [5] (with versus without inhibitor) is around 3 °C. The “rCPT-2 (binding site)” value on rCPT-2 [6] is “Acylcarnitine site”.
For the compound cinnamycin, in data set [7], the “binding constants of the PE–cinnamycin complex, times smaller in the β-OG environment” value was 10–100 times and the “free energy of binding ΔG^0, less negative in β-OG micelles than in the aqueous phase” value was 4.2 to 10.5 kJ/mol.
